Hits are enriched below; roughly 1.2% of the tested compounds scored in any of these assays.
proCasp7 act: counter-screen: procaspase-7 (human) activation | P55210 | recombinant procaspase-7, Ac-DEVD-pNA absorbance 405 nm; D23A/D198A/D206A triple mutant, cannot self-cleave; scale: DMSO 0, 5 µM enzyme 100 | activation, % at 8.5 µM | hit rate 0.093% among 330,000;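 active means percent activation above the screen-wide mean plus 3 SD, cut at about 25% in these data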
Target sequence (P55210 whole entry D23A/D198A/D206A): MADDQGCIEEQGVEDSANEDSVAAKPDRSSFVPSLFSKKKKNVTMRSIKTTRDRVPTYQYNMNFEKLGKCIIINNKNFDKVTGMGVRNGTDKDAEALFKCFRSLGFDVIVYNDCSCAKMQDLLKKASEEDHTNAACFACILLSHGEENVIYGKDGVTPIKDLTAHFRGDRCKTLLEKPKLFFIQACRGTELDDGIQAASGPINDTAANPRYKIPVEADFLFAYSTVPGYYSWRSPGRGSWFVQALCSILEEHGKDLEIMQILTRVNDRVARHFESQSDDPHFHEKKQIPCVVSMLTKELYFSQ
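System: Procaspase-7 triple mutant (PC-7 D3A); measure: % activation from two-timepoint absorbance difference, scaled to controls; times: 1 h compound preincubation, 2 h substrate cleavage, 25 °C; also added: Ac-DEVD-pNA substrate, 400 µM as added; measured by: Epi-absorbance of released pNA at 405 nm, two timepoints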
A1 inh: inhibitors of the anti-apoptotic protein A1, read as caspase activation. MEF A1-2A-BIM cells, Caspase-Glo 3/7 luminescence, 3 h; percent of clofoctol response, vehicle zero. caspase activation, % (concentration not given with the values). hit rate 0.066% among 330,000;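 active means over half of replicate activation scores above 10%, or exactly half above 10 with the replicate mean above 10; inconclusive means replicate mean below 10 yet half the replicates above 10; inactive means over half of replicates below 10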
bovine MsrA act: bovine methionine sulfoxide reductase A activation | purified bovine MsrA, absorbance read-out | activation, % at 10.6 µM | hit rate 0.3% among 360,000 | AID 602163; in the data active means activation above about 7.5%
MsrA inhibitor: bovine MsrA inhibition; inhibition, % at 15.5 µM; purified bovine MsrA, absorbance read-out; AID 651718; hit rate 0.75% among 360,000
procasp3 activ: procaspase-3 (human) activation | AID 463141 | recombinant procaspase-3 D3A, Ac-DEVD-pNA absorbance 405 nm | activation, % at 8.5 µM | hit rate 0.11% among 330,000 | P42574;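 active means activation above the mean of all tested compounds plus 3 SD, cut at about 21% in these data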
Target sequence (P42574 whole entry D9A/D28A/D175A): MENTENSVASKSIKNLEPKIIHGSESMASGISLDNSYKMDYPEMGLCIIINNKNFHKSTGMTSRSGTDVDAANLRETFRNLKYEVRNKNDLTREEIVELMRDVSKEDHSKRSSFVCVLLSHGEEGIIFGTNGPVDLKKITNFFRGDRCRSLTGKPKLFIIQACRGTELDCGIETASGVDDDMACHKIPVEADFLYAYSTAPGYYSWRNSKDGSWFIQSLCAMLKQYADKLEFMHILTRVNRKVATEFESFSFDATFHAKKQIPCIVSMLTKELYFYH
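material = Procaspase-3 D3A mutant | probe or stimulus = Ac-DEVD-pNA | compound = single dose, 8.5 µM nominal compound, 0.8% DMSO | timing = 1 h preincubation, 2 h reaction | measured by = 405 nm absorbance of p-nitroaniline, reads at 0 and 120 min | benchmarks = DMSO-only low control, 5 µM PC-3 D3A high control | repeats = singlicate, each compound tested once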
MsrA inh confirm: bovine MsrA inhibition, confirmed; shares compounds with MsrA inhibitor; purified bovine MsrA, absorbance read-out; inhibition, % at 15.5 µM; hit rate 41% among 2,300; AID 651822;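 further: coupled to thioredoxin reductase with NADPH and selenocystamine and DMSO as substrate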
Numbers stand for hits; - = inactive; ? = inconclusive; . = no result given. Unless noted, no stated cut-off is given here; in the data, active means inhibition above about 4.5%; inactive means the rest.

SMILES | proCasp7 act | A1 inh | bovine MsrA act | MsrA inhibitor | procasp3 activ | MsrA inh confirm
COC(=O)C1=C(C)N(C)C(=NCC2CC2)NC1c1cccc(Cl)c1 (configuration not stated) | . | . | . | - | . | .
C[C@H]1CNC(=O)c2c(C(=O)N3CCN(c4ccccc4)CC3)ncn21 | . | . | . | - | . | .
CC1(C)C=C(c2ccc(C=O)s2)CC(C)(C)N1C=O | - | - | - | 4.8 | - | -
Cc1ccc(NS(=O)(=O)c2cc(-c3n[nH]c(=O)c4ccccc34)ccc2C)cc1 | - | - | - | 5.2 | - | 5.0
CC(=O)NCCNC(=O)Cn1nnc(-c2ccccc2)c1COc1ccc2ccccc2c1 | . | . | - | - | . | .
O=C(O)c1ccc(N2C(=O)c3cccc4c(C(=O)O)ccc(c34)C2=O)cc1 | - | - | - | 5.5 | - | -
Cc1ccc2nsnc2c1NS(=O)(=O)c1c(C)ccc2nsnc12 | - | - | - | - | - | .
COc1cc(/C=N/N=C2/NC(=O)C(c3ccccc3)S2)ccc1O (configuration not stated) | - | - | - | 4.9 | - | -
CCc1nc(N)c(C#N)c(-c2ccccc2OC)c1C | - | - | - | 4.7 | - | -
COc1ccc(-c2cc(C(F)(F)F)n3nc(C(=O)N4CCOCC4)nc3n2)cc1 | . | . | - | 7.7 | . | 4.9
CCCn1c(C)cc(/C=C(\C#N)C(=O)O)c1C | - | - | - | 6.8 | - | -
BrC(=C\c1ccccc1)/C=N/Nc1nc(N2CCOCC2)nc(N2CCOCC2)n1 | - | - | - | 5.3 | - | 4.8
O=C(NCc1ccccc1)[C@@H]1CCCN1C(=O)[C@H]1CCCN1C(=O)c1ccc(F)cc1 | . | . | . | - | . | .
S=C1NC2(CCCCC2)Nc2ccccc21 | - | - | - | 6.4 | - | 7.2
Cc1cccc(OCCCN2CCC(C(O)(c3ccccc3)c3ccccc3)CC2)c1 | . | . | . | - | . | .
CN(C)c1ccc(/C=C/C=N/Nc2nc(N3CCOCC3)nc(N3CCOCC3)n2)cc1 | - | - | - | 6.0 | - | -
CC(C)N(C[C@@H]1CSCCS(=O)(=O)N1)C1CCCCC1 | . | . | . | - | . | .
CC(=O)N1CCN(c2ccc(N3CCN(Cc4ccccc4)[C@@H](C)C3)c(C)c2)[C@H](C)C1 | . | . | . | - | . | .
O=c1[nH]c(/C=C/c2ccc([N+](=O)[O-])cc2)c([N+](=O)[O-])c(=O)[nH]1 | . | - | - | 5.4 | . | 5.6
O=C(N[C@H](C(=O)N1CCC[C@H]1C(=O)NC1CCCC1)c1ccccc1)C1CCCC1 | . | . | . | - | . | .
C(=N\Nc1nc(N2CCOCC2)nc(N2CCOCC2)n1)/c1cccnc1 | - | - | - | - | - | .
O=C(c1nc2nc(-c3ccccc3)cc(C(F)(F)F)n2n1)N1CCCCC1 | - | - | - | - | - | .
O=C1N/C(=N\N=C\c2cccs2)SC1Cc1ccc(Cl)c(Cl)c1 (configuration not stated) | - | - | - | - | - | .
CCn1cc(CCC(=O)Nc2ccc(Oc3cccnc3)cc2)c2ccccc21 | . | . | . | - | . | .
Cc1nc2ccccc2c(=O)n1/N=C/c1cn(-c2ccccc2)nc1-c1cccs1 | - | - | - | 14.0 | - | 4.9
SMILES | proCasp7 act | A1 inh | bovine MsrA act | MsrA inhibitor | procasp3 activ | MsrA inh confirm
O=C(O)c1ccc2c3c(cccc13)C(=O)N(c1ccccc1)C2=O | - | - | - | - | - | .
CC1(C)CCCN(C(=O)c2coc(=O)c(Br)c2)C1 | . | . | - | 4.9 | . | -
CC(=O)c1ccc(NC(=O)/C(=C\c2ccco2)NC(=O)c2ccco2)cc1 | - | - | - | 5.7 | - | 5.4
Nc1ncnc(NCc2ccc(F)cc2)c1[N+](=O)[O-] | - | - | - | - | - | .
O=C(O)CC1SC(N/N=C/c2ccc(Br)cc2)NC1=O (configuration not stated) | - | - | - | 4.9 | - | -
N#Cc1c(NCCCO)nc(-c2ccco2)c2c1CCCC2 | - | - | - | 9.5 | - | 7.6
Cc1ccc(/C=N/NC(=O)c2ccccn2)s1 | - | - | - | 4.9 | - | 5.2
C[C@@H]1CN([C@@H](C)CO)C(=O)c2ccccc2-c2ccccc2CO[C@@H]1CN(C)Cc1ccc(Cl)c(Cl)c1 | . | . | . | - | . | .
NS(=O)(=O)c1ccc(-c2ccc(/C=N/NC(=O)c3ccccc3O)o2)cc1 | - | - | - | 4.9 | - | -
Nc1nnc(CC(=O)N/N=C/c2ccc(-c3ccccc3)o2)s1 | - | - | - | 6.6 | - | 7.9
CC(C)(C)S(=O)(=O)/C(C#N)=N/Nc1ccc(C#N)cc1 | - | - | - | - | - | .
COc1ccc(NC(=O)c2sc3nc(N4CCCC4)c4c(c3c2N)CC(C)(C)OC4)cc1 | - | - | - | 5.3 | - | -
O=C(O)c1ccc(/C=C/C(=O)c2ccc3c(c2)OCCCO3)cc1 | - | - | - | 6.5 | - | -
Cc1cc(/C=C(/C#N)C(=O)O)c(C)n1CCC(C)C | - | - | - | 4.8 | - | -
COc1ccc(-c2ccc(/C=N/NC(=O)Cc3nnc(N)s3)o2)cc1Cl | - | - | - | - | - | .
CCc1cc(C(=O)OCC(=O)NCCc2ccccc2)sc1C | . | . | - | - | . | .
N#C/C(=C\N1CCN(Cc2ccc3c(c2)OCO3)CC1)c1nc2ccccc2s1 | - | - | - | - | - | .
Oc1ccc(/C=N/NC(=S)Nc2cccnc2)c(O)c1 | - | - | - | 7.0 | - | 5.2
O=C(/C=C/c1ccccc1)c1ccccc1 | - | - | - | - | - | .
Cc1ccc(/C=C/C2=NN(C)C(=O)CC2)cc1 | - | - | - | - | - | .
Cc1ccc(NC(=O)c2cnccn2)cc1S(=O)(=O)N1CCCCCC1 | - | - | - | - | - | .
CC(C)NC(=O)CC(=O)N/N=C/c1ccc(Br)cc1 | - | - | - | - | - | .
COC(=O)[C@@H](Cc1ccc(O)cc1)NC(=O)[C@H]1O[C@@H](n2cnc3c(=O)[nH]c(N)nc32)[C@H](O)[C@@H]1O | . | . | . | - | . | .
O=C1COc2cc(ccc2[N+](=O)[O-])Oc2ccc(cc2Cl)C(=O)CCCCO1 | - | - | - | 5.2 | - | 5.1
CCCN1CCCCC(NC(=O)c2ccc(C)cc2C)C1=O (configuration not stated) | . | . | . | - | . | .
O=C(O)COc1ccccc1/C=N/NC(=O)/C(=C\c1ccc2c(c1)OCO2)NC(=O)c1ccccc1 | - | - | - | 5.5 | - | -
COC(=O)c1ccc(C(=O)N=c2sccn2C)cc1 | - | - | - | - | - | .
O=C(CNC(=O)c1ccco1)N=Nc1c(O)[nH]c2ccc([N+](=O)[O-])cc12 | - | - | - | 5.8 | - | -
Cc1nc2cc(-c3sccc3-n3cccc3)nn2c(C)c1C | - | - | - | 8.2 | - | 7.1
CCN(/N=C/C=C/c1ccccc1)c1cc(=O)n(C)c(=O)[nH]1 | - | - | - | 10.6 | - | 10.7

From PubChem
